# Reference: ChEMBL document CHEMBL4325893, “Synthesis and antibacterial profiles of targeted triclosan derivatives” (2019)
# What was measured:
# Hafnia alvei = assay: Antibacterial activity against Hafnia alvei 13337 after 18 hrs; assay type: functional; conditions: Hafnia alvei, 13337, 18 h
# Procedure, shortened: (§1)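 Broth microdilution in Nutrient Broth No. 2; stocks in ethanol diluted to 0.01–128 µg/ml (triclosan) or 0.25–256 µg/ml (glycosides). Overnight 37 °C NB2 cultures diluted 1 in 10^4 in saline and added to the dilutions. Incubation at 37 °C with agitation, OD read every 15 min; MIC is the lowest concentration preventing any OD rise after 18 h.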
# Escherichia coli [1] = assay: Antibacterial activity against Escherichia coli ATCC 11775 after 18 hrs; assay type: functional; procedure, shortened: as §1
# Escherichia coli [2] = assay: Antibacterial activity against Escherichia coli ATCC 25922 after 18 hrs; assay type: functional; conditions: ATCC 25922, 18 h; procedure, shortened: as §1
# Cronobacter sakazakii = assay: Antibacterial activity against Cronobacter sakazakii 29544 after 18 hrs; assay type: functional; conditions: Cronobacter sakazakii, 29544, 18 h; procedure, shortened: as §1
# Staphylococcus aureus [3] = assay: Antibacterial activity against Staphylococcus aureus ATCC 25923 after 18 hrs; assay type: functional; conditions: ATCC 25923, 18 h; procedure, shortened: as §1
# Proteus vulgaris = assay: Antibacterial activity against Proteus vulgaris OCC 195 after 18 hrs; assay type: functional; conditions: OCC 195, 18 h; procedure, shortened: as §1
# Staphylococcus aureus [4] = assay: Antibacterial activity against Staphylococcus aureus ATCC 29213 after 18 hrs; assay type: functional; conditions: ATCC 29213, 18 h; procedure, shortened: as §1
# Bacillus cereus = assay: Antibacterial activity against Bacillus cereus ATCC 14579 after 18 hrs; assay type: functional; conditions: ATCC 14579, 18 h; procedure, shortened: as §1
# Enterococcus faecalis = assay: Antibacterial activity against Enterococcus faecalis ATCC 33186 after 18 hrs; assay type: functional; conditions: ATCC 33186, 18 h; procedure, shortened: as §1
# Salmonella typhimurium = assay: Antibacterial activity against Salmonella enterica subspecies enterica serotype typhimurium ATCC 14028 after 18 hrs; assay type: functional, Salmonella enterica subsp. enterica serovar Typhimurium; conditions: ATCC 14028, 18 h; procedure, shortened: as §1
# Streptococcus pyogenes = assay: Antibacterial activity against Streptococcus pyogenes ATCC 19615 after 18 hrs; assay type: functional; conditions: ATCC 19615, 18 h
# Procedure, shortened: (§2)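 Broth microdilution in Nutrient Broth No. 2. Ethanol stocks were diluted in broth to 0.01–128 µg/ml for triclosan and 0.25–256 µg/ml for glycosides. Overnight 37°C NB2 cultures were diluted 1 in 10^4 in saline and added to the wells. Plates were incubated at 37°C with OD read every 15 min after agitation. MIC was the lowest concentration giving no OD increase at 18 h.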
# Escherichia coli [5] = assay: Antibacterial activity against Escherichia coli NCTC 13216 after 18 hrs; assay type: functional; conditions: NCTC 13216, 18 h; procedure, shortened: as §1
# Klebsiella pneumoniae = assay: Antibacterial activity against Klebsiella pneumoniae ATCC 13883 after 18 hrs; assay type: functional; conditions: ATCC 13883, 18 h; procedure, shortened: as §1
# [6] = Antibacterial activity against Salmonella enterica subspecies enterica serotype Nottingham NCTC 7832 after 18 hrs; assay type: functional, Salmonella enterica subsp. enterica serovar Nottingham; conditions: NCTC 7832, 18 h; procedure, shortened: as §1
# Klebsiella aerogenes [7] = assay: Antibacterial activity against Enterobacter aerogenes ATCC 13048 after 18 hrs; assay type: functional; conditions: ATCC 13048, 18 h; procedure, shortened: as §1
# Citrobacter freundii = assay: Antibacterial activity against Citrobacter freundii OCC 851 after 18 hrs; assay type: functional; conditions: OCC 851, 18 h; procedure, shortened: as §1
# [8] = tested on: Salmonella enterica subsp. enterica serovar Abony; assay: Antibacterial activity against Salmonella enterica subspecies enterica serotype Abony NCTC 6017 after 18 hrs; assay type: functional; conditions: NCTC 6017, 18 h; procedure, shortened: as §1
# Klebsiella aerogenes [9] = assay: Antibacterial activity against Klebsiella aerogenes NCTC 8167 after 18 hrs; assay type: functional; conditions: NCTC 8167, 18 h; procedure, shortened: as §1
# Escherichia coli [10] = assay: Antibacterial activity against Escherichia coli OCC 122 after 18 hrs; assay type: functional; conditions: OCC 122, 18 h; procedure, shortened: as §1
# Staphylococcus aureus [11] = assay: Antibacterial activity against Staphylococcus aureus ATCC 6538 after 18 hrs; assay type: functional; conditions: ATCC 6538, 18 h; procedure, shortened: as §1
# Escherichia coli [12] = assay: Antibacterial activity against Escherichia coli ATCC 35218 after 18 hrs; assay type: functional; conditions: ATCC 35218, 18 h; procedure, shortened: as §1
# Streptococcus pneumoniae = assay: Antibacterial activity against Streptococcus pneumoniae ATCC 49619 after 18 hrs; assay type: functional; conditions: ATCC 49619, 18 h; procedure, shortened: as §2
# Staphylococcus aureus [13] = assay: Antibacterial activity against Staphylococcus aureus OCC 104 after 18 hrs; assay type: functional; conditions: OCC 104, 18 h; procedure, shortened: as §1
# [14] = Antibacterial activity against Salmonella enterica subspecies enterica serotype Poona NCTC 4840 after 18 hrs; assay type: functional, Salmonella enterica subsp. enterica serovar Poona; conditions: NCTC 4840, 18 h; procedure, shortened: as §1
# [15] = tested on: Staphylococcus epidermidis; assay: Antibacterial activity against Staphylococcus epidermidis 155 after 18 hrs; assay type: functional; conditions: Staphylococcus epidermidis, 155, 18 h; procedure, shortened: as §1
# Escherichia coli [16] = assay: Antibacterial activity against Escherichia coli 700728 after 18 hrs; assay type: functional; conditions: Escherichia coli, 700728, 18 h; procedure, shortened: as §1
# Escherichia coli [17] = assay: Antibacterial activity against Escherichia coli ATCC 8739 after 18 hrs; assay type: functional; conditions: ATCC 8739, 18 h; procedure, shortened: as §1
# [18] = Antibacterial activity against Salmonella enterica subspecies enterica serotype Virchow NCTC 5742 after 18 hrs; assay type: functional, Salmonella enterica subsp. enterica serovar Virchow; conditions: NCTC 5742, 18 h; procedure, shortened: as §1
smiles,measurement,setting,value
Oc1cc(Cl)ccc1Oc1ccc(Cl)cc1Cl [TRICLOSAN],MIC,Hafnia alvei,0.1 µg/mL
same,MIC,Escherichia coli [1],0.1 to 0.5 µg/mL
same,MIC,Escherichia coli [2],0.1 to 0.5 µg/mL
same,MIC,Cronobacter sakazakii,0.5 µg/mL
same,MIC,Staphylococcus aureus [3],0.01 µg/mL
same,MIC,Proteus vulgaris,0.5 µg/mL
same,MIC,Staphylococcus aureus [4],0.01 µg/mL
same,MIC,Bacillus cereus,2 µg/mL
same,MIC,Enterococcus faecalis,8 µg/mL
same,MIC,Salmonella typhimurium,0.5 to 1 µg/mL
same,MIC,Streptococcus pyogenes,1 µg/mL
same,MIC,Escherichia coli [5],0.1 to 0.5 µg/mL
same,MIC,Klebsiella pneumoniae,0.1 µg/mL
same,MIC,[6],0.5 to 1 µg/mL
same,MIC,Klebsiella aerogenes [7],0.5 µg/mL
same,MIC,Citrobacter freundii,0.5 µg/mL
same,MIC,[8],0.5 to 1 µg/mL
same,MIC,Klebsiella aerogenes [9],0.5 µg/mL
same,MIC,Escherichia coli [10],0.1 to 0.5 µg/mL
same,MIC,Staphylococcus aureus [11],0.01 µg/mL
same,MIC,Escherichia coli [12],0.1 to 0.5 µg/mL
same,MIC,Streptococcus pneumoniae,1 µg/mL
same,MIC,Staphylococcus aureus [13],0.01 µg/mL
same,MIC,[14],0.5 to 1 µg/mL
same,MIC,[15],0.01 µg/mL
same,MIC,Escherichia coli [16],0.1 to 0.5 µg/mL
same,MIC,Escherichia coli [17],0.1 to 0.5 µg/mL
same,MIC,[18],0.5 to 1 µg/mL
